ChEMBL document CHEMBL1909523, “2,6-Bis-arylmethyloxy-5-hydroxychromones with antiviral activity against both hepatitis C virus (HCV) and SARS-associated coronavirus (SCV)” (Eur J Med Chem, 2011)
pEC50, pIC50: −log10 of the molar value. Active and inactive are the calls of the source. No cut-off for these calls is given here.

Tests used:
Hepatitis C virus [1] = test: Inhibition of HCV genotype 1b NS5B cdelta21 RNA polymerase using [alpha32p]GTP after 30 mins by microbeta scintillation counting; settings: Hepatitis C virus subtype 1b
[2] = Inhibition of helicase activity of SCV NTPase/helicase assessed as inhibition of ds-DNA unwinding after 5 mins by FRET assay; parameters: species or system Severe acute respiratory syndrome-related coronavirus
Summary of the method: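 FRET unwinding: helicase solution (150 nM, 20 mM HEPES pH 7.4) preincubated 5 min at rt with compound. Started with 5× mix (5 mM MgCl2, 45 mM ATP, 25 mM DTT, 100 nM substrate): 25-bp TAMRA/fluorescein dsDNA with 20-dT 5′ overhang. Run 2 min at 37 °C, stopped with EDTA plus unlabelled trap oligomer; ex 485/em 535 nm. Value is 50% inhibition concentration.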

HS27 = test: Cytotoxicity against human HS27 cells after 24 hrs by MTT assay; assay type: cell-based; settings: hs27, 24 h
Summary of the method: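 Normal human fibroblast HS27 cells, 5 × 10^3/well in DMEM, grown 1 day (37 °C, 5% CO2), then given compounds at 0.1, 0.5, 1, 5, 10 and 50 µM (from DMSO) for 24 h; MTT viability read-out; triplicates, repeated three times. Value is the concentration reducing proliferation by 50%.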

Hepatitis C virus [3] = test: Antiviral activity against HCV genotype 1 infected in human Huh7 cells assessed as reduction of viral replication after 4 days by luciferase reporter gene assay; assay type: functional, organism-based, Hepacivirus hominis; settings: genotype 1, Huh-7, 96 h
Summary of the method: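 Subgenomic genotype 1 replicon (luc-ubi-neo) Huh-5-2 cells, 5 × 10^3/well, in DMEM with 500 µg/mL G418 for 24 h at 37 °C, 5% CO2; medium refreshed with G418, compounds added from DMSO stock; 4 days at 37 °C; luciferase read-out. Value is the concentration inhibiting HCV RNA replication by 50%.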

[4] = Inhibition of NTPase activity of SCV NTPase/helicase after 5 mins by FRET assay; parameters: species or system Severe acute respiratory syndrome-related coronavirus

SMILES	inhibition (Hepatitis C virus [1])	pIC50 [2]	Activity (HS27)	pEC50 (Hepatitis C virus [3])	pIC50 [4]
O=c1cc(OCc2cc(Cl)cc(Cl)c2)oc2ccc(OCc3cccc(Cl)c3)c(O)c12	inactive	< 4.30	> 50 µM	6.00	< 4.30
O=c1cc(OCc2cccc(Cl)c2)oc2ccc(OCc3cccc(Cl)c3)c(O)c12	inactive	4.40	> 50 µM	4.77	5.00
O=c1cc(OCc2cccc(I)c2)oc2ccc(OCc3cccc(Cl)c3)c(O)c12	inactive	4.96	> 50 µM	5.40	5.40
O=c1c(OCc2cccc([N+](=O)[O-])c2)c(-c2ccccc2)oc2cc(O)cc(O)c12	–	< 4.30	> 50 µM	–	< 4.30
O=c1cc(OCc2ccc(Cl)cc2)oc2ccc(OCc3cccc(Cl)c3)c(O)c12	inactive	4.28	> 50 µM	4.62	4.55
N#Cc1cccc(COc2cc(O)c3c(=O)c(O)c(-c4ccccc4)oc3c2)c1	–	< 4.30	> 50 µM	–	< 4.30
N#Cc1cccc(COc2cc(=O)c3c(O)c(OCc4cccc(Cl)c4)ccc3o2)c1	inactive	< 4.30	> 50 µM	4.77	4.43
O=C(O)/C(O)=C/C(=O)c1cccc(NCc2ccc(Cl)cc2)c1	–	–	> 50 µM	6.10	< 4.30
O=c1cc(OCc2ccccc2)oc2ccc(OCc3cccc(Cl)c3)c(O)c12	inactive	< 4.30	> 50 µM	< 4.30	< 4.30
O=c1cc(OCc2ccc(I)cc2)oc2ccc(OCc3cccc(Cl)c3)c(O)c12	inactive	4.51	> 50 µM	5.52	4.64
